The values below come from article PMC6361726 (Bioorganic & medicinal chemistry, 2018).

One test concerns the target VicK (Streptococcus pneumoniae, UniProt Q8DPL8). Briefly: ATP[γ-33P] enzymatic activity inhibition assay. The test is classed as biochemical. To be noted: at non-aggregating concentrations. An outline of the steps:
(§1)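 Secondary assay run in a coupled competition-aggregation format on two histidine kinases: HK853 from Thermotoga maritima and VicK from Streptococcus pneumoniae. Enzymatic activity is followed using ATP[γ-33P], and the degree of inhibition by the test compound is measured.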

Test [1] has as its system Methicillin-sensitive Staphylococcus aureus. Briefly: Cell viability by optical density and resazurin indicator dye. The test is classed as cell-based. To be noted: compared to a DMSO control, one replicate.
Another test deals with S. aureus. Briefly: Biofilm formation, crystal violet staining assay. The test is classed as cell-based, Staphylococcus aureus. To be noted: compared to a DMSO control, one replicate.
In another test the target is p38 MAP kinase. Conditions: read-out: inhibition of p38 MAP kinase; quantity type not given; cited from earlier work.
A further test relates to Pseudomonas aeruginosa. Description: Cell viability by optical density and resazurin indicator dye. Type of test: cell-based. To be noted: compared to a DMSO control, one replicate. In general terms: The colour change of resazurin is a common sign of viable cells or microbes.
The next test relates to protein kinase D. Conditions: cited from earlier work.
Test [2] deals with HK853. Description: Fluorescence polarization. The test is classed as binding, Thermotoga maritima. For orientation: Polarisation of emitted light reports the rotation of a fluorescent probe.
In test [3] the test system is HK853. Briefly: ATP[γ-33P] enzymatic activity inhibition assay. Type of test: biochemical, Thermotoga maritima. To be noted: at non-aggregating concentrations. An outline of the steps: as §1
Another test deals with P. aeruginosa. Description: Biofilm formation, crystal violet staining assay. The test is classed as cell-based, Pseudomonas aeruginosa. Conditions: compared to a DMSO control, one replicate.

Sequence of VicK (Q8DPL8 whole entry): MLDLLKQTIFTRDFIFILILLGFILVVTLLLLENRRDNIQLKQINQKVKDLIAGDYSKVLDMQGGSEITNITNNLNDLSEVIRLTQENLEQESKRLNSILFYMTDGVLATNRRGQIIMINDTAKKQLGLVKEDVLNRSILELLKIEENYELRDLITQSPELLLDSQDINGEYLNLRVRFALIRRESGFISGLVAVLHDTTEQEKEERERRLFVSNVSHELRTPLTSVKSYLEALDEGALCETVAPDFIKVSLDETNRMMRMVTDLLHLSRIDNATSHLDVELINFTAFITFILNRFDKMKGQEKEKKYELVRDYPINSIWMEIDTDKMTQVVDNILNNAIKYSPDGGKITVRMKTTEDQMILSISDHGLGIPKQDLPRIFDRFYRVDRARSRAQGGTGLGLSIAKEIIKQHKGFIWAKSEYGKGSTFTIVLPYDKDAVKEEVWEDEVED

Take `Fc1ccc(-c2c(-c3ccncc3)[nH]c3nccnc23)cc1` [compound 32]: the “inhibition of VicK activity” value on VicK is recorded as “inhibit”. In addition, the “effect on cell viability” value (in test [1]; with Pseudomonas aeruginosa) was “did not cause a significant decrease in cell viability” each time. For the same compound, the “effect on biofilm production” value in the test on S. aureus and in the test with P. aeruginosa was “little effect” in each case. Further, the IC50 on p38 MAP kinase is 53 nM. The “inhibition of protein kinase D” value in the test with protein kinase D is “potent inhibitor”. Besides, the “displacement of ADP-BODIPY from the HK ATP-binding domain” value with HK853 [2] is reported as “displace ADP-BODIPY”. Also, the “inhibition of HK activity” value with HK853 [3] is reported as “inhibit”.

In the case of `Fc1ccc(-c2c(-c3ccncc3)[nH]c3cccnc23)cc1` [RO1153853–000], the “activity in the HTS (FP screen) for HK inhibition” value in the test on HK853 [2] (related library compounds that were not leads) was “inactive”.
